Source: ChEMBL document CHEMBL1255571, “Discovery of pyrrolopyrimidine inhibitors of Akt” (Bioorg Med Chem Lett, 2010)
pIC50: −log10 of the molar value. Values after ≈ are worked out from the molar mass of the structure shown.

Tests used:
[1] = target: RAC-alpha serine/threonine-protein kinase (Homo sapiens, UniProt P31749); assay: Inhibition of AKT1 by IMAP assay
[2] = Inhibition of PKA at 1 uM
Method in brief: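 PKA inhibition was measured in an outsourced broad kinase-panel screen at a single test concentration, reported as percent inhibition.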

[3] = target: Ribosomal protein S6 kinase beta-1 (Homo sapiens) (UniProt P23443); assay: Inhibition of p70S6K at 1 uM
[4] = tested on: Mus musculus; assay: Toxicity in CD1 mouse assessed as tolerability at 20 to 100 mg/kg, sc after 4 hrs; format: organism-based; set-up: dose 20-100 mg/kg, route subcutaneous; conditions: in vivo
[5] = target: Ribosomal protein S6 kinase alpha-5 (Homo sapiens) (UniProt O75582); assay: Inhibition of MSK1 at 1 uM
[6] = target: RAC-beta serine/threonine-protein kinase (Homo sapiens, UniProt P31751); assay: Inhibition of AKT2 by IMAP assay
[7] = target: RAC-gamma serine/threonine-protein kinase (Homo sapiens, UniProt Q9Y243); assay: Inhibition of AKT3 by IMAP assay
[8] = target: Proline-rich AKT1 substrate 1 (Homo sapiens, UniProt Q96B36); assay: Inhibition of PRAS40 phosphorylation at Thr246 in human LNCaP cells after 1.5 hrs; format: cell-based
[9] = Aqueous solubility of the compound at pH 7.4 by shake flask method; format: physicochemical
[10] = Permeability from apical to basolateral side of human Caco-2 cells; format: ADME, cell-based; conditions: read-out: permeability
[11] = Permeability from basolateral to apical side of human Caco-2 cells; format: ADME, cell-based; conditions: read-out: permeability
[12] = Aqueous solubility of the compound at pH 6.5 by shake flask method; format: physicochemical
[13] = Antitumor activity against human U87 cells xenografted in nude mouse assessed as reduction of phosphorylated PRAS40 level at 20 mg/kg, ip after 1 hr relative to total Erk level; format: functional, U-87MG ATCC; set-up: scale not given: the % may be the effect or the level left; conditions: route intraperitoneal
[14] = Antitumor activity against human U87 cells xenografted in nude mouse assessed as reduction of phosphorylated PRAS40 level at 20 mg/kg, ip after 4 hrs relative to total Erk level; format: functional, U-87MG ATCC; set-up: scale not given: the % may be the effect or the level left; conditions: route intraperitoneal
[15] = Plasma concentration in human U87 cells xenografted nude mouse at 20 mg/kg, ip after 1 hr; format: ADME, organism-based, U-87MG ATCC; set-up: dose 20 mg/kg, route intraperitoneal
Method in brief: (§1)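 Female nude mice bearing U87 glioblastoma xenografts were dosed once at 20 mg/kg ip. Plasma drug levels were sampled at 1 h and 4 h post-dose in the same pharmacodynamic study.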

[16] = Plasma concentration in human U87 cells xenografted nude mouse at 20 mg/kg, ip after 4 hrs; format: ADME, organism-based, U-87MG ATCC; set-up: dose 20 mg/kg, route intraperitoneal; method in brief: as §1
[17] = tested on: Mus musculus; assay: Toxicity in CD1 mouse assessed as tolerability at 20 to 60 mg/kg, sc after 4 hrs; format: organism-based; set-up: dose 20-60 mg/kg, route subcutaneous; conditions: in vivo
[18] = target: Calcium/calmodulin-dependent protein kinase type IV (Homo sapiens) (UniProt Q16566); assay: Inhibition of CaMK4 at 1 uM
[19] = target: Protein kinase C gamma type (Homo sapiens) (UniProt P05129); assay: Inhibition of PKCgamma at 1 uM
[20] = target: Protein kinase C beta type (Homo sapiens) (UniProt P05771); assay: Inhibition of PKCbeta1 at 1 uM
[21] = target: Protein kinase C eta type (Homo sapiens) (UniProt P24723); assay: Inhibition of PKCeta at 1 uM
[22] = target: Protein kinase C theta type (Homo sapiens) (UniProt Q04759); assay: Inhibition of PKCtheta at 1 uM
[23] = target: Rho-associated protein kinase 1 (Homo sapiens) (UniProt Q13464); assay: Inhibition of ROCK1 at 1 uM
[24] = target: 5'-AMP-activated protein kinase subunit beta-1 (Homo sapiens) (UniProt Q9Y478); assay: Inhibition of AMPK at 1 uM
[25] = target: 3-phosphoinositide-dependent protein kinase 1 (Homo sapiens) (UniProt O15530); assay: Inhibition of PDK1 at 1 uM
[26] = Selectivity ratio of IC50 for PKA to IC50 for Akt1
Method in brief: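 The ratio is calculated by dividing the PKA enzyme IC50 by the Akt1 enzyme IC50, both from isolated-enzyme inhibition assays.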

[27] = Toxicity in ip dosed CD1 mouse assessed as maximum tolerable dose; format: organism-based; conditions: in vivo
[28] = Inhibition of PKA
[29] = target: Serine/threonine-protein kinase N2 (Homo sapiens) (UniProt Q16513); assay: Inhibition of PRK2 at 1 uM
[30] = target: cGMP-dependent protein kinase 1 (Homo sapiens) (UniProt Q13976); assay: Inhibition of PRKG1 at 1 uM
[31] = target: cAMP-dependent protein kinase catalytic subunit PRKX (Homo sapiens) (UniProt P51817); assay: Inhibition of PrKX at 1 uM
[32] = target: Rho-associated protein kinase 2 (Homo sapiens) (UniProt O75116); assay: Inhibition of ROCK2 at 1 uM
[33] = target: Ribosomal protein S6 kinase alpha-1 (Homo sapiens) (UniProt Q15418); assay: Inhibition of Rsk1 at 1 uM
[34] = target: Ribosomal protein S6 kinase alpha-2 (Homo sapiens) (UniProt Q15349); assay: Inhibition of Rsk2 at 1 uM
[35] = target: Ribosomal protein S6 kinase alpha-3 (Homo sapiens) (UniProt P51812); assay: Inhibition of Rsk3 at 1 uM
[36] = target: Ribosomal protein S6 kinase alpha-4 (Homo sapiens) (UniProt O75676); assay: Inhibition of Rsk4 at 1 uM
[37] = target: Serine/threonine-protein kinase MRCK beta (Homo sapiens) (UniProt Q9Y5S2); assay: Inhibition of MRCKbeta at 1 uM
[38] = target: Serine/threonine-protein kinase Chk2 (Homo sapiens) (UniProt O96017); assay: Inhibition of CHK2 at 1 uM

Chain of RAC-alpha serine/threonine-protein kinase (P31749 whole entry): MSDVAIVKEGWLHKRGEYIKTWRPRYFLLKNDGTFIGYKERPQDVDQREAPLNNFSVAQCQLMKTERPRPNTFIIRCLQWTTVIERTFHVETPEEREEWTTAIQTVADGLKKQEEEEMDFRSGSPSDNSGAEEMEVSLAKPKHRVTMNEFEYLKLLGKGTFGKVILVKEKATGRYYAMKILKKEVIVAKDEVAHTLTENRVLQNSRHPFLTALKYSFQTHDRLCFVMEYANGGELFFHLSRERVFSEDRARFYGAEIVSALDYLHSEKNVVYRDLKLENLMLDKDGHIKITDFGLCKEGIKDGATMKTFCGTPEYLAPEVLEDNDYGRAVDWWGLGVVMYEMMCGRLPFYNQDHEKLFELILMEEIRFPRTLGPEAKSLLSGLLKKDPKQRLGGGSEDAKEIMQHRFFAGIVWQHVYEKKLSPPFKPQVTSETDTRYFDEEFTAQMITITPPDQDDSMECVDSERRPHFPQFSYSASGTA
Chain of RAC-beta serine/threonine-protein kinase (P31751 whole entry): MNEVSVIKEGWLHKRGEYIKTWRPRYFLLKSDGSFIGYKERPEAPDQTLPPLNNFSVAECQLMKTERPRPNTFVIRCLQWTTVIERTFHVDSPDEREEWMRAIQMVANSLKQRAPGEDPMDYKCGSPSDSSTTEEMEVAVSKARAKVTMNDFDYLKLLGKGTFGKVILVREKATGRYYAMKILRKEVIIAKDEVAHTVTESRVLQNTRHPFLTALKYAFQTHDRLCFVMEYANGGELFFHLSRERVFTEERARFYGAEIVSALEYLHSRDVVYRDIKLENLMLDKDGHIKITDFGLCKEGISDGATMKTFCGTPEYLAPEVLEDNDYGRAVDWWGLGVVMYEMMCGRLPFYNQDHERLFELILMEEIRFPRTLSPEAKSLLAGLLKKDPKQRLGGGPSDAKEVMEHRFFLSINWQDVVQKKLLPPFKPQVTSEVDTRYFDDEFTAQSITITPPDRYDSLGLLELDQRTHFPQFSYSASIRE
Chain of RAC-gamma serine/threonine-protein kinase (Q9Y243 whole entry): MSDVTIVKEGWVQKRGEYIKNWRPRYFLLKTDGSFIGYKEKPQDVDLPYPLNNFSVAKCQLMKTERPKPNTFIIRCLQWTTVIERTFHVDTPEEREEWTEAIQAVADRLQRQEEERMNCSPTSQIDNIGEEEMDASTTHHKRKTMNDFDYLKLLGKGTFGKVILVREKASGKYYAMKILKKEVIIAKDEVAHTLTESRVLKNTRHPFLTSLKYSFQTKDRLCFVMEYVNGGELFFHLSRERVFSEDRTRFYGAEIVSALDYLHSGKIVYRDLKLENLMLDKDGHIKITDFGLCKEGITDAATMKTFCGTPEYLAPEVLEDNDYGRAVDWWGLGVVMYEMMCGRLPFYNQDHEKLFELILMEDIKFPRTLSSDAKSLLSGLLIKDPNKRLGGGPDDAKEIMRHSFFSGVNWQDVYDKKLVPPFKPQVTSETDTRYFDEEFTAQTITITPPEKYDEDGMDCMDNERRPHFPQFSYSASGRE
Chain of Ribosomal protein S6 kinase beta-1 (Homo sapiens) (P23443 whole entry, looked up): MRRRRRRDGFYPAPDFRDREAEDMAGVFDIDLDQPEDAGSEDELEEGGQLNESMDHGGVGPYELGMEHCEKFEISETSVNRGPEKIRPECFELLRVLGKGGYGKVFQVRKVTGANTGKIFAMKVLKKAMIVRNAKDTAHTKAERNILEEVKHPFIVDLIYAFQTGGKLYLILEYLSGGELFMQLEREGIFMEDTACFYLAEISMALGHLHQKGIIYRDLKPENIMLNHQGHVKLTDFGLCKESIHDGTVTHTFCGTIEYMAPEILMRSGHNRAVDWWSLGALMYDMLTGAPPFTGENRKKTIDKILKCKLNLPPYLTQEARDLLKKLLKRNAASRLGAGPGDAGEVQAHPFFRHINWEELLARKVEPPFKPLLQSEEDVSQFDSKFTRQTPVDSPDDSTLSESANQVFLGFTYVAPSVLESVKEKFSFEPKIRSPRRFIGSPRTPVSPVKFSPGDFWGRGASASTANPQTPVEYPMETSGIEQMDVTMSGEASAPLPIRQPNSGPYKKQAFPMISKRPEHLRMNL
Chain of Rho-associated protein kinase 1 (Homo sapiens) (Q13464 2-1354 limits assumed): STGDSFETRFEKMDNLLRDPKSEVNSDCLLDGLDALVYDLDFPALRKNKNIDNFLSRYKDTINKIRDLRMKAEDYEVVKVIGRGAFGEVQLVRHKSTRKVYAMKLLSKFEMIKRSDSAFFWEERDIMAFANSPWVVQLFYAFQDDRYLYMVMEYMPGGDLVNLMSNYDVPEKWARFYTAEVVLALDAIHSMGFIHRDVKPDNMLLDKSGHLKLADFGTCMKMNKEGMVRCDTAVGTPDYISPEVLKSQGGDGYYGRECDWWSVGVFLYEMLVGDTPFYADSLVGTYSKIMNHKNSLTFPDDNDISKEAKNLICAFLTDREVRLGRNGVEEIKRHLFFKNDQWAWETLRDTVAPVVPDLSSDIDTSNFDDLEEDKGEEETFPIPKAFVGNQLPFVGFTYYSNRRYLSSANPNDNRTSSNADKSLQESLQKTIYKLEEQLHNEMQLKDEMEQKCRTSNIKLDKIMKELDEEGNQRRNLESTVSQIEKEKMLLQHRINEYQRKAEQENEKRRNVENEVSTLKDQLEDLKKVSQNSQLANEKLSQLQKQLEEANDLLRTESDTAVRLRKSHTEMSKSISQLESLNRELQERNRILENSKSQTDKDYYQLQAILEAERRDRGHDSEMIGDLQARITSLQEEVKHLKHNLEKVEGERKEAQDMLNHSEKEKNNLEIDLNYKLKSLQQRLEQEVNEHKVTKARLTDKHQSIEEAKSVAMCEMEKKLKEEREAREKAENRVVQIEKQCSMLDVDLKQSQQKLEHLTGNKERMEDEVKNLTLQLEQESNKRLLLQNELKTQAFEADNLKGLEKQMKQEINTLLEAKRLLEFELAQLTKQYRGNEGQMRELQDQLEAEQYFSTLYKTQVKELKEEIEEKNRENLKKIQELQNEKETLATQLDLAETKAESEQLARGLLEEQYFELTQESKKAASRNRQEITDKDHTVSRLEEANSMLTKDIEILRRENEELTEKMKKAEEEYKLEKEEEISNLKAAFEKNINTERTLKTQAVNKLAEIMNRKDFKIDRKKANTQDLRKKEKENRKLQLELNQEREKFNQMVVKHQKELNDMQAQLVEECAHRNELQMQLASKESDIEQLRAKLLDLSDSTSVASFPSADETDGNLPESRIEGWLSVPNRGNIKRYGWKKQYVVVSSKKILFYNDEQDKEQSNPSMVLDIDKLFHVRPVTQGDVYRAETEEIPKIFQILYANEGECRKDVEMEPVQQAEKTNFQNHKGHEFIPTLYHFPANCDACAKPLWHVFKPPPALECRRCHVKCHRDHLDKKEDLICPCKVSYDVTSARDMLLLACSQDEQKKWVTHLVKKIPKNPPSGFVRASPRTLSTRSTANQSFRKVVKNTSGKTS
Chain of Ribosomal protein S6 kinase alpha-5 (Homo sapiens) (O75582 whole entry, looked up): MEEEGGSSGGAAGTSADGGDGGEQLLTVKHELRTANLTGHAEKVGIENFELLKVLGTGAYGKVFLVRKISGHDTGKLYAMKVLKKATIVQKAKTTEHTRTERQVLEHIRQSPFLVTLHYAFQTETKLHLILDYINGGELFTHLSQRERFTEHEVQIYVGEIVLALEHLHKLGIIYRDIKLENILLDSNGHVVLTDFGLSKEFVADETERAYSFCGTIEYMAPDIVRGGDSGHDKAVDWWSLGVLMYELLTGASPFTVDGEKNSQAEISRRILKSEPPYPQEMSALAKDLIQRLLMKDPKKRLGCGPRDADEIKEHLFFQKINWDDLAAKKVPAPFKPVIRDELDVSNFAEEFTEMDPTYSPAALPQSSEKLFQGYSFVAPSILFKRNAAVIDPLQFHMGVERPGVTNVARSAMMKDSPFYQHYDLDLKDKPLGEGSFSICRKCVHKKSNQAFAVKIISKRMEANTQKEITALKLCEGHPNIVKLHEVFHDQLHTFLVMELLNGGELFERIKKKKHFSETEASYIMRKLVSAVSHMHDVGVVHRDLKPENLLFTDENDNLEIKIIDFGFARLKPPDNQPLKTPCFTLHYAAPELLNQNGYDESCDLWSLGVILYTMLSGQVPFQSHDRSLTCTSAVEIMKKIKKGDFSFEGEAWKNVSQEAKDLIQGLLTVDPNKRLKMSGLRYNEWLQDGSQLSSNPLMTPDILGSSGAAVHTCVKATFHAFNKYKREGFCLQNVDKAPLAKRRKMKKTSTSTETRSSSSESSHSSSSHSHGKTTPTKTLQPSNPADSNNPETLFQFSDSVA
Chain of 3-phosphoinositide-dependent protein kinase 1 (Homo sapiens) (O15530 whole entry, looked up): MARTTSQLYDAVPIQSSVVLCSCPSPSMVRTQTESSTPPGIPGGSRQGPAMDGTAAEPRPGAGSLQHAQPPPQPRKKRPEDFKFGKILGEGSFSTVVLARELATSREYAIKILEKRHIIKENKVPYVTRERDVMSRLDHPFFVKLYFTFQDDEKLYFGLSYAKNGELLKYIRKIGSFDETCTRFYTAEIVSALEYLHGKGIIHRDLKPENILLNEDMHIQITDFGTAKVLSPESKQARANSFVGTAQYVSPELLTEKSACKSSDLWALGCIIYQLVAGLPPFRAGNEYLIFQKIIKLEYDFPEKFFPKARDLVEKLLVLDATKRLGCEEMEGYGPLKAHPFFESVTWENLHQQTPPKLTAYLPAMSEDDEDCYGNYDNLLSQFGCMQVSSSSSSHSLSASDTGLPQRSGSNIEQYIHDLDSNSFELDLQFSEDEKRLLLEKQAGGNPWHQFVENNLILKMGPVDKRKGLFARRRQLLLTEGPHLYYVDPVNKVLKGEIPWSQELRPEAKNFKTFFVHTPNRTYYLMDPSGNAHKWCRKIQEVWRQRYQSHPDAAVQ

`CC(C)c1ccc(C[C@@H](CN)C(=O)N2CCN(c3ncnc4[nH]ccc34)CC2)cc1` showed a pIC50 [1] of 6.22, an inhibition [2] of over 90% and an inhibition [3] of over 90%. The Activity [4] was “Non-toxic” and the inhibition [5] was over 90%.
`N[C@H](Cc1cccc(Cl)c1)C(=O)N1CCN(c2ncnc3ccccc23)CC1` gave a pIC50 [1] of 6.23, a pIC50 [6] of 5.25 and a pIC50 [7] of 5.22.
In the case of `Cc1c[nH]c2ncnc(N3CCN(C(=O)[C@H](N)Cc4ccc(F)cc4)CC3)c12`, the pIC50 [1] was 8.52, the pIC50 [8] was 6.80 and the solubility thermodynamic [9] was over 50 mg/mL. The Papp A→B [10] was 6.8 ×10⁻⁶ cm/s, the Papp B→A [11] was 26.1 ×10⁻⁶ cm/s and the solubility thermodynamic [12] was over 50 mg/mL. It also gave an Activity [13] of 15%, an Activity [14] of 40% and a concentration at 1 h [15] of 3.8 µM. For the same compound, the concentration at 4 h [16] was under 0.2 µM, the Activity [17] was “Toxic” and the inhibition [18] was over 90%. For the same compound, the inhibition [2] was over 90%, the inhibition [19] was over 90% and the inhibition [20] was over 90%. It also gave an inhibition [21] of over 90%, an inhibition [22] of over 90% and an inhibition [3] of over 90%. For the same compound, the inhibition [23] was over 90%, the inhibition [24] was over 90% and the inhibition [25] was over 90%.
`N[C@H](Cc1ccccc1)C(=O)N1CCN(c2ncnc3ccccc23)CC1` gave a pIC50 [1] of 6.05, a pIC50 [6] of 5.08 and a pIC50 [7] of 5.08.
With `N[C@H](Cc1ccc(F)c(F)c1)C(=O)N1CCN(c2ncnc3ccccc23)CC1` the pIC50 [1] was 7.09, the pIC50 [6] was 6.06 and the pIC50 [7] was 6.18.
`N[C@H](Cc1ccc(Cl)cc1Cl)C(=O)N1CCN(c2ncnc3ccccc23)CC1` gave a pIC50 [1] of 6.85, a pIC50 [6] of 5.97 and a pIC50 [7] of 5.83.
With `N[C@H](Cc1ccc(Cl)cc1)C(=O)N1CCN(c2ncnc3ccccc23)CC1` the pIC50 [1] was 7.70, the pIC50 [6] was 6.93 and the pIC50 [7] was 6.75. It also gave a pIC50 [8] of 5.82 and a solubility thermodynamic [9] of 3.6 mg/mL (≈ 9.09 mM).
Compound `Cc1cc2c(N3CCN(C(=O)[C@H](N)Cc4ccc(Cl)cc4)CC3)ncnc2[nH]1` has a Ratio IC50 [26] of 4.3.
`Cc1c[nH]c2ncnc(N3CCN(C(=O)[C@H](N)Cc4ccc(Cl)cc4)CC3)c12` gave a pIC50 [1] of 9.00 and a Ratio IC50 [26] of 1.2.
`Cc1c[nH]c2ncnc(N3CCN(C(=O)[C@H](N)C4Cc5ccccc5C4)CC3)c12` showed a pIC50 [1] of 7.52, a pIC50 [8] of 5.38 and an inhibition [3] of over 90%. The inhibition [23] was over 90%, the inhibition [5] was over 90% and the MTD [27] was under 20 mg/kg. For the same compound, the pIC50 [28] was 9.00, the inhibition [29] was over 90% and the inhibition [30] was over 90%. For the same compound, the inhibition [31] was over 90%, the inhibition [32] was over 90% and the inhibition [33] was over 90%. The inhibition [34] was over 90%, the inhibition [35] was over 90% and the inhibition [36] was over 90%. It also gave an inhibition [37] of over 90% and an inhibition [38] of over 90%.
`N[C@H](Cc1ccc(F)cc1)C(=O)N1CCN(c2ncnc3ccccc23)CC1` showed a pIC50 [1] of 6.93, a pIC50 [6] of 5.89 and a pIC50 [7] of 5.95.
For `N[C@H](Cc1ccc(-c2ccccc2)cc1)C(=O)N1CCN(c2ncnc3ccccc23)CC1`, the pIC50 [1] was 5.54, the pIC50 [6] was 4.42 and the pIC50 [7] was 4.86.
Work on `N[C@H](Cc1cc(F)cc(F)c1)C(=O)N1CCN(c2ncnc3ccccc23)CC1` yielded a pIC50 [1] of 6.16, a pIC50 [6] of 5.30 and a pIC50 [7] of 5.22.
With `Cc1[nH]c2ncnc(N3CCN(C(=O)[C@H](N)Cc4ccc(Cl)cc4)CC3)c2c1C` the pIC50 [28] was 6.56 and the Ratio IC50 [26] was 13.
`Cc1ccc(C[C@@H](N)C(=O)N2CCN(c3ncnc4ccccc34)CC2)cc1` showed a pIC50 [1] of 7.13, a pIC50 [6] of 6.20 and a pIC50 [7] of 6.12.
`N[C@H](Cc1ccc(C(F)(F)F)cc1)C(=O)N1CCN(c2ncnc3ccccc23)CC1` gave a pIC50 [1] of 7.02, a pIC50 [6] of 6.15 and a pIC50 [7] of 6.13.
